Active and inactive are the calls of the source. The rule behind the calls is not given here.
How the values were obtained:
Rattus norvegicus [1] = assay: Tested in vivo for inhibition of sorbital accumulation in the sciatic nerve of streptozotocin- induced diabetic rat; % Inhibition at 30 mg/kg; assay type: functional
Rattus norvegicus [2] = species: Rattus norvegicus; assay: Dose required for inhibition of sorbital accumulation in the sciatic nerve of streptozotocin- induced diabetic rat.; assay type: functional
Method in brief: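 Oral dosing of streptozotocin-diabetic rats once daily for 5 days; sciatic nerve taken 4 h after final dose. Nerve sorbitol assayed fluorometrically via sorbitol dehydrogenase-generated NADH (ex 365/em 430 nm).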

[3] = molecular target: Aldo-keto reductase family 1 member B1 (Sus scrofa, UniProt P80276); assay: In vitro inhibitory activity against aldose reductase in porcine lens.
Method in brief: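 Partially purified porcine lens AR: lens homogenate in 250 mM phosphate pH 7.4 with 2 mM mercaptoethanol, 20000g supernatant, 40-60% ammonium sulfate cut. Assay mix: 100 mM phosphate pH 6.5, 0.2 mM NADPH, 1.5 mM DL-glyceraldehyde, 0.4 M Li2SO4, 7.0 mU/mL enzyme; 37 °C; A340 decrease over 1 min. IC50 read graphically from log concentration-inhibition curve.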

Rattus norvegicus [4] = assay: Tested in vivo for inhibition of sorbital accumulation in the sciatic nerve of streptozotocin- induced diabetic rat; % Inhibition at 100 mg/kg; assay type: functional
Rattus norvegicus [5] = assay: Compound tested in vivo for inhibition of sorbital accumulation in the sciatic nerve of streptozotocin- induced diabetic rat; % Inhibition at 1 mg/Kg; assay type: functional
Rattus norvegicus [6] = assay: Compound tested for inhibition of sorbital accumulation in the sciatic nerve of streptozotocin- induced diabetic rat; % Inhibition at 1 mg/kg; assay type: functional
Rattus norvegicus [7] = assay: Tested in vivo for inhibition of sorbital accumulation in the sciatic nerve of streptozotocin- induced diabetic rat;NS=No significant inhibition at 100 mg/kg; assay type: functional, organism-based; parameters: dose 100 mg/kg
Rattus norvegicus [8] = assay: Compound tested in vivo for inhibition of sorbital accumulation in the sciatic nerve of streptozotocin- induced diabetic rat at 100 mg/kg; assay type: functional

| SMILES | inhibition in vivo at 30 mg/kg (Rattus norvegicus [1]) [%] | ED50 (Rattus norvegicus [2]) [mg/kg/day] | IC50 [3] [nM] | other results |
| --- | --- | --- | --- | --- |
| O=C1CC2(C(=O)N1)C(=O)N(Cc1ccc(C(F)(F)F)cc1)C(=O)c1cccn12 (stereo not given) | 88.4 | – | – | – |
| O=C1CC2(C(=O)N1)C(=O)N(Cc1ccc(Br)cc1)C(=O)c1cccn12 (stereo not given) | 108 | 0.48 | – | – |
| O=C1CC2(C(=O)N1)C(=O)N(Cc1cccc(Cl)c1)C(=O)c1cccn12 (stereo not given) | 99.4 | 3.8 | 35 | – |
| CN(CC(=O)O)C(=O)c1ccc[nH]1 | – | – | 5000 | inhibition in vivo at 100 mg/kg (Rattus norvegicus [4]): 23.7% |
| O=C(O)Cc1nn(Cc2ccc(Br)cc2F)c(=O)c2ccccc12 [PONALRESTAT] | – | 11 | 21 | – |
| O=C1CC2(C(=O)N1)C(=O)N(Cc1ccc(Br)cc1F)C(=O)c1ccc(Cl)n12 (stereo not given) | – | – | – | inhibition in vivo at 1 mg/kg (Rattus norvegicus [5]): 20.2% |
| O=C1CC2(C(=O)N1)C(=O)N(Cc1ccc(Br)cc1F)C(=O)c1cccn12 (stereo not given) | 115 | 0.3 | 45 | inhibition in vivo at 1 mg/kg (Rattus norvegicus [6]): 105% |
| O=C1CC2(C(=O)N1)C(=O)N(Cc1ccccc1Br)C(=O)c1cccn12 (stereo not given) | 82.6 | – | – | – |
| Cc1ccc(CN2C(=O)c3cccn3C3(CC(=O)NC3=O)C2=O)cc1 (stereo not given) | 65.8 | – | – | – |
| CN1C(=O)c2cccn2C(CCC(=O)O)C1=O (stereo not given) | – | – | > 10000 | inhibition (Rattus norvegicus [7]): inactive |
| O=C1CC2(C(=O)N1)C(=O)NC(=O)c1cccn12 (stereo not given) | 33.2 | – | 630 | – |
| O=C1CC2(C(=O)N1)C(=O)N(Cc1ccc(Br)cc1F)C(=O)c1cc(Br)cn12 (stereo not given) | – | – | – | inhibition in vivo at 1 mg/kg (Rattus norvegicus [5]): 28.8% |
| Nc1ccc(CN2C(=O)c3cccn3C3(CC(=O)NC3=O)C2=O)cc1 (stereo not given) | 33.4 | – | 140 | – |
| O=C1CC2(C(=O)N1)C(=O)N(Cc1ccccc1Cl)C(=O)c1cccn12 (stereo not given) | 97 | 5.8 | 37 | – |
| O=C1CC2(C(=O)N1)C(=O)N(Cc1ccc(Cl)c(Cl)c1)C(=O)c1cccn12 (stereo not given) | 112 | 0.6 | – | – |
| COc1ccc2c(C(=S)N(C)CC(=O)O)cccc2c1C(F)(F)F [TOLRESTAT] | – | 26.7 | 15 | – |
| CN1CC(=O)n2cccc2C1=O | – | – | 7500 | inhibition in vivo at 100 mg/kg (Rattus norvegicus [4]): 55.7% |
| COC(=O)CN(C)C(=O)c1ccc[nH]1 | – | – | > 10000 | inhibition in vivo at 100 mg/kg (Rattus norvegicus [4]): 38% |
| CN1C(=O)c2cccn2C2(CC(=O)NC2=O)C1=O (stereo not given) | 51.2 | – | 280 | – |
| O=C1CC2(C(=O)N1)C(=O)N(Cc1ccccc1F)C(=O)c1cccn12 (stereo not given) | 98 | 1.3 | – | – |
| O=C1CC2(C(=O)N1)C(=O)N(c1ccccc1)C(=O)c1cccn12 (stereo not given) | 27.2 | – | 200 | – |
| O=C(O)CCC1C(=O)N(Cc2ccc(Cl)c(Cl)c2)C(=O)c2cccn21 (stereo not given) | – | – | 132 | inhibition in vivo at 100 mg/kg (Rattus norvegicus [8]): 17.2% |
| O=C1C[C@@]2(C(=O)N1)C(=O)N(Cc1ccc(Br)cc1F)C(=O)c1cccn12 | – | 0.18 | 15 | – |
